Only some compounds are listed: those with a hit (about 3.7% of all), similar ones and a draw of the others.
KCNK9 inh: blocks the human KCNK9 two-pore domain potassium channel; HEK293 KCNK9, FluxOR thallium flux fluorescence; hits give low values; Q9NPC2; 1.2% of 310,000 active; B-score at 10 µM;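 active = ratio B-score over 3 SD below the library mean, with starting fluorescence within 5 SD of its mean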;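 also: negative B-score means less thallium flux so channel inhibition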
KCNK3 block: human KCNK3 channel inhibition, primary screen; O14649; CHO-KCNK3 thallium flux, FluxOR fluorescence; hits give low values; B-score at 10 µM; 0.84% of 340,000 active; AID 602410;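 active = B-score under library mean minus 4 SD, starting fluorescence ratio at most library mean plus 5 SD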;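 also: more negative B-score means stronger inhibition of thallium flux through KCNK3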
Target sequence (O14649 whole entry, looked up): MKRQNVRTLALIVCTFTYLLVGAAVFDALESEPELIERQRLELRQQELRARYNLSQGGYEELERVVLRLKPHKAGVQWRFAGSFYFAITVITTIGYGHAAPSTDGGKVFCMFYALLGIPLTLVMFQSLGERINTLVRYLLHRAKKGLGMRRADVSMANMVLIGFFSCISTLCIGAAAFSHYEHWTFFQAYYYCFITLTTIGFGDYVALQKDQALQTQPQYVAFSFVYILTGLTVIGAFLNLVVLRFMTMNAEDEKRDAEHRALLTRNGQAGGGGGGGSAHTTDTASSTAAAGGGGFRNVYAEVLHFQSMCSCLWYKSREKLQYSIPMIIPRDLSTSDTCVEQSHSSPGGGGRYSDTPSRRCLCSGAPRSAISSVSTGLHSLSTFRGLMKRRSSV
hERG protect: shields human hERG channel from block by proarrhythmic agents | activation (rescue from dofetilide block), less the hit threshold, % at 10 µM | CHO-hERG, FluxOR thallium flux, dofetilide IC70 present | 0.51% of 310,000 active;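 active = activation above the mean of controls blocked by dofetilide plus 5 SD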;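 also: thallium influx through hERG after potassium depolarization seen as dye fluorescence rise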
KCNQ1 block: inhibitors of human KCNQ1 potassium channel; P51787; CHO-K1 KCNQ1, FluxOR thallium flux fluorescence; hits give high values; B-score at 10 µM; 1.3% of 310,000 active; AID 2642;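 active = compounds whose thallium flux B-score, printed positive for inhibition, exceeds three library SD while starting fluorescence stays within three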;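 also: channel opened by potassium depolarization with thallium stimulus after 20 min compound exposure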
KCNQ1 act: potentiates or activates the human KCNQ1 potassium channel; P51787; CHO-K1 KCNQ1, thallium flux FluxOR fluorescence; hits give high values; B-score at 10 µM; 0.35% of 310,000 active;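 active = fluorescence ratio B-score, a plate-corrected score, at least three library SD, with initial intensity B-score within 5 SD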
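Schedule – 37 °C overnight plating, 90-min dark dye load, 20-min compound pretreatment · System – stable KCNQ1 CHO-K1 line · Probe or stimulus – thallium- and potassium-containing depolarizing buffer · Measured by – kinetic FluxOR fluorescence, 10 s baseline plus 110 s post-stimulus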
Kir21 block: Kir2.1 (mouse) channel inhibition; P35561; HEK293-Kir2.1, FluxOR thallium flux fluorescence; hits give low values; B-score at 10 µM; 0.85% of 310,000 active;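 active = fluorescence ratio B-score at or below minus 3 SD of library scores, with starting-brightness B-score within 2 SD, cut at about -4.2 in these data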;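 also: channel flux triggered by added potassium and thallium sulfate stimulus; B-score of peak minus minimum fluorescence over baseline after thallium stimulus; more negative B-score means stronger Kir2.1 block with less thallium influx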
Numbers without * were called inactive; i = inactive; . = not tested or not shown.

SMILES	KCNK9 inh	KCNK3 block	hERG protect	KCNQ1 block	KCNQ1 act	Kir21 block
Cc1cccc(N=Nc2ccc(O)c3ncccc23)c1	i	i	2.2	i	10*	-0.91
O=c1cc(Cl)c(-c2ccccc2)nn1Cc1ccc(Cl)cc1	i	i	-4.1	i	i	0.69
CCOC(=O)CSc1c(-c2ccc(Cl)cc2)[nH]c2ccccc12	i	i	-6.6	i	i	-0.53
COc1ccc(S(=O)(=O)NCCSCc2ccco2)cc1Cl	i	i	-6.7	i	i	-6.27*
Clc1ncnc2c1oc1ccccc12	i	i	-17.9	i	i	1.49
O=P(CCCCCCCCCP(=O)(c1ccccc1)c1ccccc1)(c1ccccc1)c1ccccc1	-7.22*	i	-29.8	i	i	1.19
COc1ccc(-c2cc(N)n(S(=O)(=O)c3c(F)c(F)c(F)c(F)c3F)n2)cc1OC	i	-10.6*	-36.3	i	8*	-3.33
Cc1ccc(NC(=O)NC2CCCCCCC2)cc1	i	i	-6.3	i	i	-0.85
C=CCSc1nc(Oc2ccccc2)c2sccc2n1	i	i	-5.6	6*	i	1.93
COc1ccccc1CNCc1cc(OC)c(OC)cc1OC	i	i	-13.3	i	i	-0.37
CC(=O)Oc1ccc2c(c1)O/C(=C\c1ccncc1)C2=O	i	i	-27.3	9*	i	-8.95
O=S(=O)(c1ccc(Cl)cc1)c1snnc1-c1ccccc1	i	i	-10.6	i	i	-9.97*
COc1ccc(C2c3ccc4ccccc4c3Oc3ncn(CCN(C)C)c(=N)c32)cc1 (stereo unspecified)	i	i	-19.6	i	i	-4.28*
COc1cccc(NC(=O)c2c(C)nn(-c3ccccc3)c2Cl)c1	i	i	-4.5	i	i	2.09
CCOc1cccc(CNCCO)c1OCc1ccc(Cl)cc1Cl	i	i	-10.4	i	i	-6.1*
CCC(C)Nc1nc(OCC(F)(F)F)nc(OCC(F)(F)F)n1 (stereo unspecified)	i	i	-7.0	i	i	-0.54
O=C(Nc1nc(-c2ccccc2)c(-c2ccccc2)o1)c1ccc(F)cc1	i	i	5.6*	i	56*	0.07
Cc1ccccc1NC(=O)CC1C(=O)Nc2ccccc2N1CC(=O)N(C)C1CCS(=O)(=O)C1 (stereo unspecified)	.	i	.	.	.	.
Cc1cccc(C(=O)NC(=S)NNC(=O)c2cccs2)c1	i	i	-1.9	i	8*	0.03
Cc1cc(NC(=O)c2ccc(Cl)cc2)c(C)cc1O	i	i	-7.2	i	i	1.77
NC1=NC(c2ccccc2)CC(=O)N1 (stereo unspecified)	.	i	.	.	.	.
COc1cc(OC)cc(C(=O)NC(=S)N2CCCCCC2)c1	i	i	10.4*	i	i	0.08
O=C(O)c1ccc(/C=C/c2ccc3cccc(O)c3n2)cc1	i	i	-10.4	i	i	1.12
COc1ccc2c(c1)C=C(CN1CCC(CO)(CCc3ccccc3)CC1)CO2	i	i	-11.0	i	i	0.78
Cn1nc(-c2ccccc2)c(CSc2ccccc2)c1Cl	-7.34*	i	-6.6	i	i	-0.62
SMILES	KCNK9 inh	KCNK3 block	hERG protect	KCNQ1 block	KCNQ1 act	Kir21 block
CC(Sc1nnnn1C)C(=O)NC1CCCc2ccccc21 (stereo unspecified)	i	i	-6.1	i	i	-1.33
CC(C)(C)c1ccc(NC(=O)NC2CCCc3ccccc32)cc1 (stereo unspecified)	i	i	-4.5	6*	i	-0.91
O=C1CCN(Cc2ccccc2)C=C1c1cccc(O)c1	.	i	.	.	.	.
COc1ccc(S(=O)(=O)N2CCCCCC2)cc1NC(=O)CN1C(=O)CNC1=O	.	i	.	.	.	.
O=C1c2ccc([N+](=O)[O-])cc2C(=O)N1c1ccc(Cl)cn1	i	i	-11.0	i	i	-2.19
COc1cccc(CN2CCNC(=O)C2CC(=O)N(C)C2CCOCC2)c1 (stereo unspecified)	i	i	-6.2	i	i	1.88
Cc1cccc(NC(=O)CCc2c(C)nc3ncnn3c2C)n1	i	i	6.4*	i	i	-0.09
COc1ccc(Cl)cc1S(=O)(=O)N1CCN=C1Cc1ccccc1	i	i	-10.5	i	i	-5.1*
CC12CCC(C(=O)NCc3ccc4c(c3)OCO4)(CC1=O)C2(C)C (stereo unspecified)	i	i	5.3*	i	i	2.2
Cc1c(S(=O)(=O)NC2CCCCCC2)c(=O)n(C)c(=O)n1C	i	i	-13.2	i	i	-0.88
Cc1ccc(NC(=Nc2ccc(Br)cc2)N2CCOCC2)cc1C	i	i	-9.7	6*	i	-3.8
COC(=O)c1sc(S(=O)(=O)NC(Cc2ccccc2)C(=O)O)c(C(=O)OC)c1C (stereo unspecified)	.	i	.	.	.	.
COC(=O)c1cc2occc2n1Cc1cccc(C)c1	i	i	-12.7	i	i	-0.01
CC(=O)c1cccc(CN(C)CC2CCCN(CCc3ccccc3C)C2)c1 (stereo unspecified)	i	i	-0.8	i	i	-6.45*
Cc1ccc(S(=O)(=O)N/N=C/c2cccc(OC3CSC3)c2)cc1	i	i	-8.1	i	i	0.61
O=C(NC1CCC(O)CC1)c1cccnc1Sc1ccccc1Cl (stereo unspecified)	i	i	-12.3	i	i	0.59
O=C(NNC(=O)c1ccco1)c1ccc(NS(=O)(=O)c2cccs2)cc1	i	i	-5.3	i	i	-0.42
Cc1ccc(S(=O)(=O)N2[C@@H](c3ccc(Cl)cc3)C(C(=O)O)=C[C@H]2C(C)(C)C)cc1	.	i	.	.	.	.
C=CCNC(=O)NC(=O)COC(=O)/C(C#N)=C/c1ccc(OC)cc1	i	i	-3.5	i	i	0.12
CCn1c(SC)nnc1C1CCCN(CC(=O)Nc2ccccc2N2CCOCC2)C1 (stereo unspecified)	i	i	-2.2	i	i	0.5
COc1cccc(CSCC(=O)NCCc2ccccc2)c1OC	i	i	-4.6	i	i	-0.16
Cn1c(N2CCN(C(=O)Nc3ccc(F)cc3)CC2)nc2ccccc21	i	i	-0.8	i	i	0.73
CC[C@@H](C)[C@H](NC(=O)OC(C)(C)C)c1nnc(S(=O)(=O)Cc2cc(C)ccc2C)o1	i	i	-14.6	i	i	-9.11*
CCOC(=O)/C(=N\Nc1ccccc1Cl)N1CCN(Cc2ccccc2)CC1	-8.05*	i	-6.2	7*	i	0.43
CCc1c(C)nc2cc(-c3ccc(OC)c(OC)c3)nn2c1NCC1CC1	-6.68*	i	-28.1	i	i	0.82
